Shown are actives, neighbours in structure and some others; about 2.6% of the full set was active somewhere.
TCR-CD3 inh: inhibitors of human TCR-CD3 interaction. 360,000 tested, 0.37% active. TAMRA-labeled TCR probe fluorescence, biochemical. inhibition, % at 9.4 µM;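 further: recombinant mutant TCR 2C K166C tagged with TAMRA read by polarization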
SIAE inh: inhibitors of human sialic acid acetylesterase SIAE | Q9HAT2 | SIAE FP-Rh probe binding, fluorescence polarization | inhibition, % at 9.66 µM | 370,000 tested, 0.69% active;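 active means inhibition above a cutoff: mean of compounds within the control limits plus 3 SD of those, cut at about 17% in these data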
HTRA1 inhibitor: inhibitors of human serine peptidase HTRA1; inhibition, % at 5.96 µM; 340,000 tested, 0.5% active; recombinant HTRA1, FP-rhodamine activity-based probe, fluorescence polarization; AID 504803; Q92743; in the data active means inhibition above about 36%
Target sequence (Q92743 whole entry, looked up): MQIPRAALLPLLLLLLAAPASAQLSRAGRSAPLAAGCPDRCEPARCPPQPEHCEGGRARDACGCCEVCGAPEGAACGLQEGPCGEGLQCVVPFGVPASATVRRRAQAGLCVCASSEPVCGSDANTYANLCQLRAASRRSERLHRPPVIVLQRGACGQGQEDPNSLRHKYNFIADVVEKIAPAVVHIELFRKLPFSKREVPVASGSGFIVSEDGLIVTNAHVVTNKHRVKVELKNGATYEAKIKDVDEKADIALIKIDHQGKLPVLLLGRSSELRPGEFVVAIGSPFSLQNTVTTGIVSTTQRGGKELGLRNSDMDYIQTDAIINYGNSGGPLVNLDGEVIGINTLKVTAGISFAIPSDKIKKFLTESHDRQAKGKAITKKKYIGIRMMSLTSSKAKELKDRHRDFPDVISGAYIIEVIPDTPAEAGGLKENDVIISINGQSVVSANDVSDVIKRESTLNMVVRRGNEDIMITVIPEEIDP
mABHD4 FP: inhibits mouse alpha/beta hydrolase domain 4. 370,000 tested, 0.54% active. inhibition, % at 8.92 µM. purified mABHD4, FP-Rh probe fluorescence polarization;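 active means inhibition exceeding the mean over every tested compound plus 3 SD, cut at about 30% in these data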
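Test system: mABHD4 protein | Buffer or medium: HEPES pH 7.0 buffer, 150 mM NaCl, 0.01% Pluronic F-127 | Probe or stimulus: FP-Rh fluorescent activity-based probe, added after compound pre-incubation | Timing: Pre-incubation 45 min, probe exposure 60 min, at 25 °C | Technique: Fluorescence polarization, excitation 525 nm, emission 598 nm, BODIPY TMR filters | Repeats: Single well per compound (singlicate)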
PRMT1 inh: inhibitors of human PRMT1; AID 652257; 370,000 tested, 1.3% active; recombinant PRMT1, activity-based probe fluorescence polarization; inhibition, % at 2.79 µM;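 active means inhibition above about 21% made by adding two undisclosed values, limit read from the data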
BSA TAMRA ctr: interferes with TAMRA-BSA probe, flagging TCR-CD3 hits. inhibition, % at 9.4 µM. shares compounds with TCR-CD3 inh. TAMRA-labeled BSA probe fluorescence counterscreen. 1,200 tested, 10% active. AID 652035; in the data active means inhibition above about 23%
TCR-CD3 conf: TCR-CD3 interaction inhibition, confirmation; 1,200 tested, 48% active; shares compounds with TCR-CD3 inh; inhibition, % at 9.4 µM; TAMRA-labeled TCR probe fluorescence binding assay
A number is an active result; 0 = inactive; - = no result shown. Unless noted, no stated cut-off is given here; in the data, active means inhibition above about 19%; inactive means the rest.

SMILES	TCR-CD3 inh	SIAE inh	HTRA1 inhibitor	mABHD4 FP	PRMT1 inh	BSA TAMRA ctr	TCR-CD3 conf
O=C(Nc1ccc(Cl)c(Cl)c1)O/N=C/c1ccncc1	42	0	0	0	0	0	20
CCOc1cc(/C=N\NC(=O)c2ccc(NC(=O)C(C)(C)C)cc2)ccc1OC(=O)c1cccc(C)c1	62	0	0	0	0	36	82
O=C(c1cccc(C(F)(F)F)c1)N1CC[C@H]2[C@H](CCCN2Cc2ccc(F)cc2)C1	-	0	-	0	0	-	-
Cc1ccc(C(=O)NNC(=O)c2ccccc2O)cc1S(=O)(=O)N1CCCCC1	24	0	0	0	0	0	23
COc1ccc(OC)c(N2C(=NC(=O)C3CCCCC3)SC3CS(=O)(=O)CC32)c1 (stereo not given)	41	0	0	0	0	0	0
C/C(=N\OCc1nc2ccccc2c(=O)n1/N=C/c1cc(C)cc([N+](=O)[O-])c1O)c1ccccc1	39	0	0	0	0	0	50
C=CCN1C[C@@H](COCc2ccccc2)Oc2cccc(F)c2S1(=O)=O	-	0	-	0	0	-	-
C/C(=N\NC(=O)c1ccccc1O)C1CC1	25	0	0	0	0	41	23
CC(=O)Nc1ccc(N(C)C)cc1[N+](=O)[O-]	0	0	0	0	0	-	-
COC(=O)c1ccccc1NC(=S)NC(=O)c1ccc2c(c1)OCO2	45	0	0	0	0	0	0
O=C(OC12CCCN(C1)/C(=C/c1ccncc1)C2)c1ccccc1 (stereo not given)	-	0	-	0	0	-	-
CCCCNC(=O)C[C@@H]1C(=O)N2CCCC3=C2[C@@]1(C(=O)OCC)CCC3	-	0	-	0	0	-	-
CCCC1CCC2(CC1)CCC2OC(=S)Nc1ccc(I)cc1 (stereo not given)	-	0	-	0	0	-	-
Cn1c(=O)c(-c2cc(=O)[nH][nH]2)c(O)c2ccccc21	19	0	-	0	0	0	0
C=CCNC(=S)NNC(=O)c1cccn(Cc2cccc(Cl)c2)c1=O	27	0	0	0	0	0	25
Cc1ccc(NC(=O)CN2CCN(c3nc(-c4ccccc4)cs3)CC2)cc1C	-	0	-	0	0	-	-
COc1ccc2c(c1)CCCN2C(=O)C1CCCN(S(=O)(=O)c2ccccc2)C1 (stereo not given)	-	0	-	0	0	-	-
CCOC(=O)[C@]12CCCCC/C=C\1N(CCc1ccc(Cl)cc1)C(=O)[C@H]2CC(=O)NCC12CC3CC(CC(C3)C1)C2	-	0	-	0	0	-	-
O=C1CNC(=S)N1CCc1ccc(O)c(O)c1	31	0	-	0	0	0	27
COc1ncnc2c1NC1=C(S2)C(=NCCC(=O)O)CC(C)(C)C1	29	0	0	0	28	53	41
Cc1ccccc1CNC(=O)CN1CCCc2ccccc21	-	0	-	0	0	-	-
Cc1ccc(S(=O)(=O)N2CCC(c3nc4ccccc4o3)CC2)s1	-	0	-	0	0	-	-
O=C(CC1Sc2ccccc2NC1=O)NNc1ccc(Cl)cc1Cl (stereo not given)	0	0	0	0	0	-	-
CC(C)c1ccc(Nc2c([N+](=O)[O-])c(=O)n(C)c3ccccc23)cc1	0	0	0	0	0	-	-
Cc1nn(-c2ccccc2)c(Cl)c1C(=O)NCC(C)c1ccccc1 (stereo not given)	130	0	0	0	0	0	0
SMILES	TCR-CD3 inh	SIAE inh	HTRA1 inhibitor	mABHD4 FP	PRMT1 inh	BSA TAMRA ctr	TCR-CD3 conf
O=C(CSc1ccc(Br)cc1)NCC1(N2CCCCC2)CCCCC1	0	0	0	0	0	-	-
COc1ccc2c(c1)CN1C(=O)N(Cc3ccccc3)S(=O)(=O)CC21 (stereo not given)	-	0	-	0	0	-	-
O=C(COC(=O)c1cc(-c2cccs2)nn1-c1ccccc1)Nc1cccc([N+](=O)[O-])c1	26	0	0	0	0	0	0
Cc1cc([N+](=O)[O-])cc(/C=N/n2c(C)nc3ccccc3c2=O)c1O	45	0	0	0	0	0	45
O=C(NCCc1ccccc1)OCc1cn(-c2cccc(F)c2F)nn1	-	0	-	0	0	-	-
CC(=O)c1cccc(NC(=O)C(OC(=O)c2cccc(S(=O)(=O)N(C)c3ccccc3)c2)c2ccccc2)c1 (stereo not given)	31	0	0	0	0	0	32
S=c1[nH]nc(-c2cc(-c3ccccn3)nc3ccccc23)o1	33	0	0	0	0	0	0
CCn1c(C)nc2cc(C(=O)NNC(=S)NC(=O)c3ccccc3)ccc21	34	0	0	0	0	0	28
CCOC(=O)c1sc(=S)n(-c2ccc(OC)cc2)c1C	0	0	-	0	0	-	-
O=C(CCc1nnc(CCCCc2ccccc2)o1)N1CCC(N2CCCC2)CC1	24	0	0	0	0	0	0
Cc1ccccc1C(=O)N[C@H](C(=O)N1CCC[C@H]1C(=O)NCCc1ccccc1Cl)c1ccccc1	0	0	-	0	0	-	-
O=C(COC(=O)CCCCCN=C1NS(=O)(=O)c2ccccc21)Nc1ccc(Cl)c(Cl)c1	19	0	0	0	0	0	0
Cc1ccc(S(=O)(=O)c2c(N)n(CCN3CCOCC3)c3nc4ccccc4nc23)cc1C	0	0	0	0	0	-	-
COc1ccccc1CNC(=O)NC1CCN(CC(=O)Nc2ccc3c(c2)OCCO3)CC1	-	0	-	0	0	-	-
Cc1ccc(C(=O)OCC(=O)NNC(=O)COc2ccc(Cl)cc2)c(O)c1	27	0	0	0	0	0	0
O=c1c(CO)cc(CO)cc(CO)c1O	31	0	0	0	0	0	22
CC(=O)N1CCCN(C(=O)C2CCN(c3ncnc4c3sc3cccc(F)c34)CC2)CC1	-	0	-	0	0	-	-
CCCc1nnc(NC(=O)CS(=O)(=O)c2ccccc2)s1	30	0	0	0	0	0	0
NS(=O)(=O)c1cc(C(=O)NC2CCSc3ccccc32)ccc1Cl (stereo not given)	40	0	0	0	0	0	36
CN1CCCCC(NC(=O)CCl)C1=O (stereo not given)	0	0	-	0	0	-	-
CC(C)(C)NC(=O)C(c1cccnc1)N(C(=O)c1cnc[nH]1)c1ccc(C(C)(C)C)cc1 (stereo not given)	-	0	-	0	0	-	-
C=CCn1cccc(C(=O)Nc2ccc(Cl)cc2)c1=O	0	0	0	0	0	-	-
COc1ccc(-c2cnnn2-c2ccc(NC(=O)c3ccc(S(=O)(=O)N4CCCCC4)cc3)cc2)cc1OC	19	0	0	0	0	0	23
CCC(=O)NC(=S)NNC(=O)c1ccc(OC)cc1	20	0	0	0	0	0	0
CN1CCN(c2nc(NCc3ccco3)nc(N)c2[N+](=O)[O-])CC1	0	0	0	0	0	-	-
